High-throughput results from PubChem.
HTRA1 inhibitor: HTRA1 serine protease inhibitors, primary screen, biochemical, fluorescence polarization, HTS; inhibition, % at 5.96 µM; 0.5% of 340,000 active; recombinant HTRA1, FP-rhodamine activity-based probe; Q92743; in the data active = inhibition above about 36%;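 also: 0% = enzyme with DMSO and 100% = wells lacking enzyme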
PRMT1 FP inh: PRMT1 methyltransferase inhibitors, primary screen, biochemical, fluorescence polarization; inhibition, % at 2.79 µM; 1.3% of 370,000 active; Protein arginine N-methyltransferase 1 (Homo sapiens), Q99873; AID 652257, 2013; recombinant PRMT1, activity-based probe fluorescence polarization;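 active = inhibition above about 21% made by adding two undisclosed values, limit read from the data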
DAGLB inhibitor: DAGLB lipase inhibitors, primary screen, biochemical, fluorescence, HTS; Diacylglycerol lipase-beta (Homo sapiens), Q8NCG7; HEK293T DAGLB membrane lysate, EnzChek fluorogenic substrate; inhibition, % at 5.17 µM; 0.059% of 340,000 active; AID 504411, 2011; in the data active = inhibition above about 34%;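 also: 0% = enzyme with vehicle and 100% = wells lacking enzyme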
Target sequence (Q8NCG7 whole entry, looked up): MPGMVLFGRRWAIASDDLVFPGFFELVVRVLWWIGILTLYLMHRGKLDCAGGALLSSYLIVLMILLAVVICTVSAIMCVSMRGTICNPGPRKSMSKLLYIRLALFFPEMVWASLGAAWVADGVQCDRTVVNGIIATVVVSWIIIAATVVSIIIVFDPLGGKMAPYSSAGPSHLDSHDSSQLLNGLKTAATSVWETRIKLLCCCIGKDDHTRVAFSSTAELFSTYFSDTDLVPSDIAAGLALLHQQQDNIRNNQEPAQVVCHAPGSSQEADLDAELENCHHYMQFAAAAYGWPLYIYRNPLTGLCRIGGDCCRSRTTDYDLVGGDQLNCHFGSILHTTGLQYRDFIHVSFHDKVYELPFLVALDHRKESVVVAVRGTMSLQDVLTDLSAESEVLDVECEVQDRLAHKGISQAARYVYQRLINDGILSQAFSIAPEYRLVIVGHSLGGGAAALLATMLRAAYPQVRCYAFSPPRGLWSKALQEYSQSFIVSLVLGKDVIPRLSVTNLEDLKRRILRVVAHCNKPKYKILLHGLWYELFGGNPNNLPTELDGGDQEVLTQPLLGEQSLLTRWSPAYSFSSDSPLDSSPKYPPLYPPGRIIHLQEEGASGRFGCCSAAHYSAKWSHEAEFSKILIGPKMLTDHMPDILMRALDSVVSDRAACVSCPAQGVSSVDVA
ABHD4 inh: ABHD4 inhibitors, primary screen, biochemical, fluorescence polarization, mouse; purified mABHD4, FP-Rh probe fluorescence polarization; inhibition, % at 8.92 µM; 0.54% of 370,000 active; AID 720543, 2013;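 active = inhibition exceeding the mean over every tested compound plus 3 SD, cut at about 30% in these data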;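 also: 0% = plate median of compound wells and 100% = S159A mutant with DMSO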
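Test system: mABHD4 protein; Read-out basis: % inhibition; Incubation: 45 min + 60 min at 25 °C; Repeats: single replicate; Technique: fluorescence polarization with parallel and perpendicular emission, 525/598 nm; Compound: 8.92 µM, single dose; Benchmarks: full inhibition S159A mutant plus DMSO, zero as sample-well median.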
rCAG RNA binder: binders of r(CAG) RNA repeats, primary screen, biochemical, fluorescence | inhibition, % at 3 µM | r(CAG) RNA repeat, TO-PRO-1 dye displacement fluorescence | 1.3% of 370,000 active | AID 651821, 2012;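 active = inhibition above the plate cutoff, the mean of all test compounds on that plate plus 3 SD, cut at about 35% in these data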;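 also: 0% = DMSO alone and 100% = 100 µM mitoxantrone as full dye displacement; higher means more dye released from RNA so lower well fluorescence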
LEDGF integ inh: blockers of LEDGF/p75-dependent integrase strand transfer – biochemical, TR-FRET, high throughput, primary screen; HIV-1 integrase (with human LEDGF/p75); TR-FRET IN-LEDGF/p75 DNA integration, Eu/Cy5; inhibition, % at 3.7 µM; 0.64% of 370,000 active;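 active = inhibition above the screen-wide mean plus 3 SD, cut at about 13% in these data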;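 also: signal is the Cy5 over europium emission ratio at 671 and 618 nm; 0% = plate median of compound wells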
rCAG binder conf: small molecules binding CAG repeat RNA – biochemical, fluorescence, confirmation; AID 652065, 2013; inhibition, % at 3 µM; shares compounds with rCAG RNA binder; 70% of 4,300 active; r(CAG) RNA repeat, TO-PRO-1 dye displacement fluorescence;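 active = inhibition above a per-plate cutoff, the mean inhibition of sample wells plus 3 SD, cut at about 35% in these data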;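 also: loss of TO-PRO-1 fluorescence as compound displaces dye from 1x1 AA loop RNA; 0% = DMSO only wells and 100% = 100 µM mitoxantrone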
dCAG dye counter: displacement of TO-PRO-1 from CAG DNA duplex, counter-screen for rCAG RNA repeat binder project, biochemical, fluorescence, TO-PRO-1 dye, d(CAG) DNA oligo | shares compounds with rCAG RNA binder | d(CAG) DNA oligo TO-PRO-1 dye displacement | inhibition, % at 3 µM | 94% of 4,300 active;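 active = inhibition above its plate's cutoff, the mean test-well inhibition plus 3 SD, cut at about 4.8% in these data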;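 also: 0% = DNA dye mix with DMSO and 100% = 100 µM mitoxantrone; hits displace the dye from DNA and so lower well fluorescence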
PRMT1 inh conf: PRMT1 methyltransferase inhibitors, confirmation, biochemical, fluorescence polarization, triplicate. recombinant His-PRMT1, activity-based probe fluorescence polarization. inhibition, % at 2.79 µM. shares compounds with PRMT1 FP inh. AID 687036, 2013. 42% of 3,300 active;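 active = mean inhibition across replicates above the hit cutoff derived for the earlier primary screen, cut at about 22% in these data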
mABHD4 conf: ABHD4 inhibitors, retest, confirmation, biochemical, fluorescence polarization, mouse | inhibition, % at 8.92 µM | AID 720658, 2013 | purified mABHD4, FP-Rh probe fluorescence polarization | 55% of 1,800 active | shares compounds with ABHD4 inh;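 active = mean inhibition across replicates above the hit cutoff set in the primary screen, cut at about 30% in these data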;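 also: 0% = wild-type ABHD4 with DMSO and 100% = catalytically dead S159A mutant with DMSO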
IN multimer act: HIV-1 IN multimer formation enhancers, counter-screen for LEDGF/p75 integration inhibitor project, biochemical, TR-FRET | shares compounds with LEDGF integ inh | TR-FRET HIV-1 integrase multimerization | activation, % at 7.7 µM | 17% of 2,000 active | AID 1053131, 2014; in the data active = activation above about 8.9%
TRFRET interf: TR-FRET optical interference artefacts, confirmation, artefact control for LEDGF/p75-dependent integration inhibitor project, biochemical, HIV-1 IN multimerization. TR-FRET optical interference counterscreen. AID 1053135, 2014. shares compounds with LEDGF integ inh. 2,000 tested, under 10 active. inhibition, % at 7.7 µM;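 active = inhibition above the mean over all tested compounds plus 3 SD, which no compound reached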;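 also: 0% = integrase with antibodies and DMSO and 100% = antibodies without integrase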
IN-LEDGF confirm: inhibitors of HIV-1 IN-LEDGF/p75 DNA integration, confirmation, biochemical, TR-FRET. inhibition, % at 3.7 µM. TR-FRET LEDGF/p75-dependent HIV-1 integration. 36% of 2,000 active. shares compounds with LEDGF integ inh. AID 1053136, 2014; in the data active = inhibition above about 14%
* hit, by the source's call; / = no result given. A selection: hits, their analogues and other compounds. The true share with any hit is near 3.2%.

SMILES	HTRA1 inhibitor	PRMT1 FP inh	DAGLB inhibitor	ABHD4 inh	rCAG RNA binder	LEDGF integ inh	rCAG binder conf	dCAG dye counter	IN multimer act	TRFRET interf	IN-LEDGF confirm	others
O=[N+]([O-])c1cc(S(=O)(=O)c2ccc(O)c([N+](=O)[O-])c2)ccc1O	10	13	2	40*	38*	17*	22	7.7*	28*	-141	27*	mABHD4 conf=31*
CC(C)c1ccc(N2C(=O)NC(=O)/C(=C\c3cnc(-c4ccccc4)nc3)C2=O)cc1	-3	7	7	1	31	-1	/	/	/	/	/
COc1ccc(Cn2c(O)c(/C=N/NC(=O)c3ccccc3O)c(=O)[nH]c2=O)cc1	31	7	10	30*	91*	-4	76*	37*	/	/	/	mABHD4 conf=38*
Cc1ccc(OCC(=O)Nc2ccc(Cl)cc2C(=O)c2ccccc2)cc1	2	1	-15	-1	-1	-2	/	/	/	/	/
COc1ccc(CN2C(=O)NC(=O)/C(=C\c3cc(OC)c(OC)c(OC)c3)C2=O)cc1	3	8	4	-1	21	-2	/	/	/	/	/
CC(C)N1C(=O)/C(=C/C=C/c2ccco2)C(=O)N(Cc2ccco2)C1=O	-14	29*	9	-27	45*	69*	22	11*	-1	3	51*	PRMT1 inh conf=16
CCCCn1c(NS(=O)(=O)c2ccc(C)cc2)c(C(=O)OCC)c2nc3ccccc3nc21	-49	2	0	15	36*	32*	18	5.8*	1	-4	11
Cc1cccc(OCCn2cccc2/C=C2/C(=O)NC(=O)N(Cc3ccco3)C2=O)c1	/	10	/	-2	35*	50*	11	7.7*	4	-15	24*
COc1cc(OC)c(OC)cc1/C=C1/C(=O)NC(=O)N(Cc2ccccc2)C1=O	1	12	5	5	5	-2	/	/	/	/	/
COc1ccc(N2C(=O)NC(=O)/C(=C\c3ccc([N+](=O)[O-])s3)C2=O)cc1	18	39*	14	-71	76*	18*	54*	21*	1	-3	33*	PRMT1 inh conf=50*
CC(C)c1ccc(N2C(=O)NC(=O)/C(=C\C=C\c3ccco3)C2=O)cc1	/	18	/	-3	44*	23*	31	13*	2	-6	31*
C[C@]12CCC3C(CC[C@H]4C[C@H](O)CC[C@]34C)C1[C@@H](O)[C@@H](O)[C@@H]2O (stereo partly specified)	4	-5	1	0	0	3	/	/	/	/	/
O=C(CN1C(=O)CN=C(c2ccccc2)c2cc(Cl)ccc21)NC1CCCCC1	/	3	/	1	6	-4	/	/	/	/	/
N[C@@H](Cn1oc(=O)[nH]c1=O)C(=O)O	2	1	2	3	2	0	/	/	/	/	/
O=C1NC(=O)N(Cc2ccccc2)C(=O)/C1=C/C=C/c1ccco1	8	23*	7	-4	45*	29*	17	8.5*	0	1	30*
COc1ccc(CN2C(=O)NC(=O)/C(=C\c3ccco3)C2=O)cc1	15	16	8	-19	43*	14*	31	12*	6	-21	18*
CCN1C(=O)C(=C/C=C/c2ccco2)C(=O)N(CC)C1=S	-67	27*	6	-134	56*	39*	49*	17*	2	-8	51*	PRMT1 inh conf=34*
O=C1NC(=S)N(c2ccccc2)C(=O)/C1=C/c1ccco1	5	55*	3	18	89*	54*	90*	63*	14*	-49	73*	PRMT1 inh conf=74*
CCOc1cccc(N2C(=O)/C(=C/c3ccco3)C(=O)NC2=S)c1	14	20	1	-7	69*	22*	68*	35*	9.8*	-49	76*
CCCCn1c(N)c(C(=O)OCCOC)c2nc3ccccc3nc21	/	0	/	3	-1	4	/	/	/	/	/
O=C(N/N=C/c1c(O)n(CCc2ccc(F)cc2)c(=O)[nH]c1=O)c1ccccc1	/	-5	/	-1	6	4	/	/	/	/	/
Cc1cc(OCC(=O)NCC(O)c2ccccc2)c2c3c(c(=O)oc2c1)CCCC3 (stereo unspecified)	1	3	-1	3	2	-2	/	/	/	/	/
CCOc1cc2c(cc1OCC)-n1cccc1C(c1ccc(OC)c(O)c1)NC2 (stereo unspecified)	4	2	-3	3	-1	-4	/	/	/	/	/
O=C(N/N=C/c1c(O)n(Cc2ccc(F)cc2)c(=O)[nH]c1=O)c1ccccc1O	24	6	11	34*	85*	-6	67*	26*	/	/	/	mABHD4 conf=52*
C[C@H]1CCC/C=C/[C@@H]2C[C@H](O)C[C@H]2[C@H](O)/C=C/C(=O)O1	3	-2	4	-3	1	3	/	/	/	/	/
